Screening data: PubChem, The Scripps Research Institute Molecular Screening Center
CHO parental Ca: signal in parental CHO cells, OX1R antagonist counter-screen; parental CHO-K1, ATP-induced calcium, Fluo-8 fluorescence; inhibition, % at 5.6 µM; actives 0.63% (n = 330,000); AID 463079;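 active means inhibition above that plate's mean sample inhibition plus 3 SD, cut at about 26% in these data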;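 further: 0% = ATP-challenged DMSO wells and 100% = DMSO wells without ATP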
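Material: Parental CHO cells | Reagent: ATP | Compound dosing: Single nominal dose of 5.6 µM per compound | Detection: Intracellular calcium via Fluo-8 no-wash fluorescent dye | Read-out: % inhibition of ATP-induced calcium mobilization | Benchmarks: Low control ATP plus DMSO, high control DMSO only | Replicates: Singlicate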
TAAR1 antag: antagonists of human TAAR1. inhibition, % at 3 µM. actives 1.5% (n = 360,000). CHO RD-HGA16 TAAR1, Fluo-8 calcium fluorescence, antagonist. Q96RJ0;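 active means inhibition above a per-plate cutoff, the mean inhibition of test compounds on that plate plus 3 SD, cut at about 49% in these data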;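 further: 0% = DMSO plus EC80 beta-PEA response and 100% = DMSO alone without agonist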
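Test system: hTAAR1-expressing CHO RD-HGA16 cells, Gα16-coupled; Probe or stimulus: EC80 β-phenethylamine stimulus; Compound dosing: single nominal final test compound concentration of 3 µM; Timing: 140 s kinetic read after compound, 140 s after agonist; Signal: Fluo-8 calcium-sensitive fluorescence; Measure: % inhibition of agonist calcium response; Controls: DMSO and EC80 PEA controls.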
OX1R antag-1: human HCRTR1 antagonism; CHO/OX1R cells, Fluo-8 calcium fluorescence, orexin A; inhibition, % at 5 µM; actives 0.43% (n = 330,000); AID 434989;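 active means inhibition above its plate's threshold, mean inhibition of all tested compounds on the plate plus 3 SD, cut at about 37% in these data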;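 further: 0% = orexin A challenge wells and 100% = SB-334867-A antagonist wells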
Target sequence (O43613 whole entry, looked up): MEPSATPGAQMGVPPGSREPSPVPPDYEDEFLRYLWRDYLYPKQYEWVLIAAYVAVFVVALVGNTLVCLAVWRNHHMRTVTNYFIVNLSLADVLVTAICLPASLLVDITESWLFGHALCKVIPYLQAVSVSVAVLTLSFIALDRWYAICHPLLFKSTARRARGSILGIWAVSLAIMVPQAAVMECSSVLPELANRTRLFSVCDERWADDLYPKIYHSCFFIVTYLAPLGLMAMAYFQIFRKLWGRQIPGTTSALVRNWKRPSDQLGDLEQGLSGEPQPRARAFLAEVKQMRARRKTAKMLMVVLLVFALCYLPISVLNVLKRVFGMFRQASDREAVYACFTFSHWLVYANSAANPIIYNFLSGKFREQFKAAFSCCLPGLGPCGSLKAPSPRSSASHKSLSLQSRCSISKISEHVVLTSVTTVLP
OX1R antag-2: blocks the human orexin 1 receptor. O43613. OX1R-expressing cells, FRET antagonist read-out. inhibition, % at 6.6 µM. actives 1.8% (n = 330,000). AID 485270; in the data active means inhibition mostly above about 38%, no sharp cut-off; inactive means mostly below about 40%;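 further: 0% = agonist challenge alone and 100% = reference antagonist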
TAAR1 ag: human TAAR1 agonism. AID 624467. actives 0.99% (n = 360,000). activation, % at 3 µM. Q96RJ0. CHO RD-HGA16 TAAR1, Fluo-8 calcium fluorescence; vehicle wells 0%, saturating PEA agonist 100%;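 active means activation above the mean activation of all test compounds in the run plus 3 SD, cut at about 38% in these data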
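test system = CHO RD-HGA16 cells carrying human TAAR1 plus Gα16 | schedule = 17-24 h seeding, 75 min 37 °C dye, 30 min RT | compound dosing = 3 µM single concentration | control set = DMSO and PEA EC100 | replicates = n 1 | signal = Fluo-8 fluorescence, 5 s baseline then 140 s kinetic read | measure = percent activation vs PEA EC100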
Numbers without * were called inactive; · = not tested or not shown. Shown are actives, neighbours in structure and some others; about 3.9% of the full set was active somewhere.

SMILES | CHO parental Ca | TAAR1 antag | OX1R antag-1 | OX1R antag-2 | TAAR1 ag
CCN(CCN(C)C)C(=O)c1ccc2c(c1NCCO)C(=O)c1ccccc1C2=O | -9 | -21 | -8 | 75* | -1
Cc1cc(C)cc(N(C(=O)Cc2cccs2)C(C(=O)NC2CCCC2)c2ccc(C)o2)c1 (centres undefined) | -16 | -10 | -12 | 2 | 2
Cc1ccc(Cn2nnc3c(=O)n(CC(=O)OCc4ccccc4)cnc32)cc1 | 31* | 21 | 36 | 9 | 9
CC1(C)C[C@H]2C3=CCC4[C@@]5(C)CC[C@H](O)[C@](C)(CO)C5CC[C@@]4(C)[C@]3(C)CC[C@@]2(C)[C@H](O)[C@@H]1O (some centres undefined) | -1 | 8 | -5 | 5 | 5
O=C(Nc1ccccc1)c1cc(C2COCCN2C(=O)C2CC2)on1 (centres undefined) | · | 3 | · | · | 1
COC(=O)c1cccc(-c2ccc(/C=N/N3C(=O)C4C5C=CC(C6CC56)C4C3=O)o2)c1 (centres undefined) | -18 | 23 | -13 | 25 | 12
COc1ccc(CCNCc2cc(C)n(-c3ccc(OC)cc3)c2C)cc1 | -17 | -1 | -36 | -11 | 45*
Cn1cc([N+](=O)[O-])c(C(=O)Nc2nc(-c3ccc(Cl)cc3)cs2)n1 | 56* | 67* | 40* | 18 | 40*
O=C(COC(=O)c1ccc([N+](=O)[O-])cc1Cl)NCc1ccco1 | -4 | 16 | -18 | 29 | 12
CCc1ccc(C2C(C#N)=C(N)SC(N)=C2C#N)cc1 | 9 | 32 | -3 | 26 | 43*
O=C(O)C1C2CCC(O2)C1C(=O)Nc1ccc(F)c(Cl)c1 (centres undefined) | -1 | -21 | -11 | 6 | 5
Cc1cccc(Nc2nc(-c3cccs3)cs2)n1 | -46 | -3 | -16 | 55 | 10
CN(Cc1ccco1)S(=O)(=O)c1nnc(NC(=O)c2cccc(Cl)c2)s1 | 29* | -28 | -4 | 28 | 5
CCc1ccc(Nc2n[n+](-c3ccccc3)c(-c3ccc(N(CC)CC)cc3)s2)cc1 | 45* | 50* | 29 | 25 | 50*
Cn1cccc([N+](=O)[O-])c1=O | · | -25 | · | · | 2
CCCn1nnc(NC(=O)c2ccc([N+](=O)[O-])cc2Cl)n1 | -3 | 7 | -20 | 63* | 4
Cc1ccc(NC(=O)c2ccc(OC(=O)COc3cccc(Cl)c3)cc2)cc1 | 2 | -6 | -7 | 8 | 1
Cc1ccc(C(C)C)c(OCCNCCc2ccccc2)c1 | -3 | 25 | -16 | 3 | 44*
N#C/C(=C\c1c(Oc2ccccc2Cl)nc2ccccn2c1=O)C(=O)NC1CCS(=O)(=O)C1 (centres undefined) | -5 | -3 | -1 | 21 | 3
O=c1c2ccccc2sn1-c1cc(S(=O)(=O)N2CCOCC2)ccc1N1CCOCC1 | -8 | 36 | -13 | 7 | 87*
O=C(Cn1cnc([N+](=O)[O-])n1)c1ccc(O)c(O)c1 | 5 | -11 | 9 | 18 | 4
CCCCn1c(N)c(N(CC(C)C)C(=O)C2CCN(S(=O)(=O)c3ccc(C)cc3C)CC2)c(=O)[nH]c1=O | -6 | -23 | -6 | 21 | 3
CCN(CC)S(=O)(=O)c1ccc(N2CCN(c3ccccc3OC)CC2)c(N)c1 | 61* | 26 | 6 | 38 | 4
Cc1cc(C)n(C(=O)/C(C#N)=N/Nc2cc(Cl)cc(Cl)c2)n1 | 75* | · | 59* | 59* | ·
COc1ccccc1/C=C1\SC(=S)N(CCC(=O)NNC(=O)c2ccccc2OC)C1=O | -17 | 5 | -27 | 9 | -1
SMILES | CHO parental Ca | TAAR1 antag | OX1R antag-1 | OX1R antag-2 | TAAR1 ag
Cc1nc2c(Br)cc(Br)cc2cc1O | 5 | 0 | -14 | 55* | 13
COC(=O)c1c(NC(=O)C(C)C)sc2c1C(C(=O)OC)CC2 (centres undefined) | -14 | 12 | -4 | 30 | 3
CC(=O)OCC(=O)N1CCN(C(=O)C(=O)c2cccc(C(F)(F)F)c2)CC1 | · | -9 | · | · | 1
CC(C)(Oc1ccc(Cl)cc1)C(=O)Nc1ccncc1 | 37* | -1 | 19 | 38 | 8
COc1ccc(NCc2cc3cc(OC)ccc3[nH]c2=O)cc1 | -22 | -31 | -34 | 47* | 0
Cc1ccc(CNC(=O)C(NS(=O)(=O)c2cccc3nsnc23)C(C)C)cc1 (centres undefined) | -12 | -19 | -18 | 38 | 4
COc1cc(Cl)c(NC2=CC(=O)C(=O)c3ccccc32)c(OC)c1 | -17 | 0 | -9 | 33* | 1
Cn1c(N)c(C(=O)COC(=O)c2cc(S(=O)(=O)NCc3ccccc3)ccc2O)c(=O)n(C)c1=O | · | 23 | · | · | 5
C[C@@H]1C=CCCO[C@]12C(=O)N(CC1CC1)c1ccccc12 | · | -35 | · | · | 0
COc1ccc(O)c(/C=N/Nc2nc3ccccc3[nH]2)c1 | -16 | 12 | -40 | 19 | 42*
Cc1cccc(Cn2cnc3c(nnn3Cc3ccccc3F)c2=O)c1 | -1 | 60* | 17 | 3 | 18
O=C(OC1CCOC1=O)c1cc(-c2ccc(Br)cc2)nc2ccccc12 (centres undefined) | -20 | 1 | -8 | 13 | 3
Cc1cc(C)c(C(=O)NCCCN2CCOCC2)c(C)c1 | -7 | -1 | 5 | 11 | 1
COc1cc(CNCc2ccccc2)cc(Cl)c1OC | -13 | -5 | -32 | 13 | 3
CCCCNc1nc(-c2ccccc2)nc(-n2ccnc2)n1 | -14 | 11 | -23 | 32 | 1
Cn1nc(C(F)(F)F)c(CO)c1Sc1ccc(F)cc1 | 29* | -5 | -2 | 15 | 8
Cc1ccc(NC(=O)CCNC(=O)c2ccc(Br)cc2)cc1S(=O)(=O)N1CCOCC1 | -24 | -8 | -21 | 19 | 1
COc1cc(/C=N/NC(=O)c2cccc(NC(=O)c3ccccc3C)c2)ccc1O | -5 | 61* | -1 | 11 | 15
CN1CCN(C(=O)c2cc3c(s2)-c2ccccc2S(=O)(=O)C3)CC1 | -10 | -11 | -9 | 42 | 1
Cc1c(Br)cccc1NC(=O)C1(C)CCN1CCc1ccccc1 (centres undefined) | · | -7 | · | · | -2
CC(C)Oc1ccc(F)cc1-c1cc(C(=O)Nc2ccccc2)[nH]n1 | · | 50* | · | · | 4
CCOC(=O)[C@]12CCC=C1N(CCC1=CCCCC1)C(=O)[C@H](CC(=O)NCCCCc1ccccc1)C2 | · | -7 | · | · | 13
COc1ccc(C#Cc2cnc3c(c2)C(=O)N([C@@H](C)CO)C[C@@H](C)[C@@H](CN(C)CC2CCOCC2)O3)cc1 | · | -20 | · | · | 0
O=C(Nc1cccn(Cc2ccc(F)cc2)c1=O)NC1CCCCC1 | -21 | -8 | -27 | 31 | 39*
